Columns and labels:
[1] = test system: Plasmodium falciparum; test: (§1) Antimalarial activity against Plasmodium falciparum TM4/8.2 infected in human erythrocytes assessed as reduction in [3H]-hypoxanthine incorporation pretreated for 24 hrs followed by [3H]-hypoxanthine addition measured after 18 hrs by liquid scintillation counting method; assay type: functional, organism-based
[2] = test system: Plasmodium falciparum; test: as §1, with “against pyrimethamine-resistant” for “against”, “V1/S expressing Dihydrofolate reductase N51I/C59R/S108N/I164L mutant” for “TM4/8.2”, “18” for “24”, “24” for “18”; assay type: functional, organism-based
How it was run: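 P. falciparum V1/S kept in continuous culture in human erythrocytes at 37 °C under 3% CO2. Growth inhibition was read as [3H]-hypoxanthine incorporation.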

[3] = molecular target: T1, Dihydrofolate reductase (Homo sapiens, UniProt P00374); test: Inhibition of human dihydrofolate reductase using dihydrofolate as substrate in presence of NADPH by UV-vis spectrophotometry analysis
T1 sequence (P00374 whole entry): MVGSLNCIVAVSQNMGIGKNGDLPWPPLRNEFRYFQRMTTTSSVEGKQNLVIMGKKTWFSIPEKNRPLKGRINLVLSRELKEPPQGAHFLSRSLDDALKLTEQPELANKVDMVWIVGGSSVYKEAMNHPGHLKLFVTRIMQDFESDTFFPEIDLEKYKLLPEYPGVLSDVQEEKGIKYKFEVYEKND

[4] = Competitive inhibition of Plasmodium falciparum dihydrofolate reductase N51I/C59R/S108N/I164L quadruple mutant expressed in Escherichia coli BL21(DE3)pLysS using dihydrofolate as substrate in presence of NADPH by UV-vis spectrophotometry analysis
How it was run: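 Quadruple-mutant PfDHFR expressed from a pET plasmid in E. coli BL21(DE3)pLysS, induced with 0.4 mM IPTG at 20 °C for 20 h. Cells lysed by French press at 18,000 psi. Enzyme purified on methotrexate-Sepharose in 20 mM potassium phosphate pH 7.0 with 50 mM KCl, 10 mM DTT, 0.1 mM EDTA and 20% glycerol. Activity read spectrophotometrically at 25 °C. Ki measured in microplate format, assuming competitive inhibition.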

[5] = test system: Vero; test: Cytotoxicity against African green monkey Vero cells by sulforhodamine B assay; assay type: cell-based; conditions: Chlorocebus sabaeus
[6] = Selectivity ratio of IC50 for African green monkey Vero cells to IC50 for Plasmodium falciparum TM4/8.2 infected in human erythrocytes; assay type: toxicity, cell-based; conditions: read-out: Ratio IC50
[7] = test system: Plasmodium falciparum; test: Ratio of compound IC50 to pyrimethamine IC50 for antimalarial activity against Plasmodium falciparum TM4/8.2 infected in human erythrocytes; assay type: functional
[8] = test system: Plasmodium falciparum; test: Ratio of compound IC50 to pyrimethamine IC50 for antimalarial activity against Plasmodium falciparum V1/S infected in human erythrocytes; assay type: functional
[9] = Competitive inhibition of wild type Plasmodium falciparum dihydrofolate reductase expressed in Escherichia coli BL21(DE3)pLysS using dihydrofolate as substrate in presence of NADPH by UV-vis spectrophotometry analysis
How it was run: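 Wild-type PfDHFR expressed from pET plasmid after 0.4 mM IPTG induction at 20 °C for 20 h. Cells lysed by French press at 18,000 psi. Enzyme purified on methotrexate-Sepharose in 20 mM potassium phosphate pH 7.0 with 0.1 mM EDTA, 10 mM DTT, 50 mM KCl and 20% glycerol. Activity read spectrophotometrically at 25 °C. Ki measured in microplate format, assuming competitive inhibition.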

[10] = Selectivity ratio of IC50 for African green monkey Vero cells to IC50 for Plasmodium falciparum V1/S infected in human erythrocytes; assay type: toxicity, cell-based; conditions: read-out: Ratio IC50
[11] = test system: dihydrofolate reductase; test: Selectivity ratio of Ki for human dihydrofolate reductase to Ki for Plasmodium falciparum dihydrofolate reductase N51I/C59R/S108N/I164L quadruple mutant; assay type: toxicity; conditions: read-out: Ratio Ki
[12] = test system: dihydrofolate reductase; test: Selectivity ratio of Ki for human dihydrofolate reductase to Ki for wild type Plasmodium falciparum TM4/8.2 dihydrofolate reductase; assay type: toxicity; conditions: read-out: Ratio Ki

Row | SMILES | IC50 [1] [nM] | IC50 [2] [nM] | Ki ([3]; read-out: Ki) [nM] | Ki [4] [nM] | IC50 [5] [nM] | Ki [3] | selectivity ratio [6] | Ratio IC50 [7] | Ratio IC50 [8] | Ki [9] [nM] | selectivity ratio [10] | selectivity ratio [11] | selectivity ratio [12]
1 | CCc1nc(N)nc(N)c1-c1ccccc1 | 720 | > 50000 | 10.4 |  |  |  |  |  |  |  |  |  | 
2 | Cl.Nc1nc(N)c(-c2cccc(Cl)c2)c(CCCCCOc2ccccc2)n1 | 430 | 9170 | 18.4 | 3.2 | 7210 |  |  |  |  |  |  |  | 
3 | Cl.Nc1nc(N)c(-c2ccccc2)c(COc2cccc(OCCCC(=O)O)c2)n1 | 5240 | 31100 | 556 |  | > 50000 |  |  |  |  |  |  |  | 
4 | CCOC(=O)CCCOc1ccccc1CCc1nc(N)nc(N)c1-c1cccc(Cl)c1 | 710 | 5240 | 23.4 |  | 8130 |  |  |  |  |  |  |  | 
5 | Cl.Nc1nc(N)c(-c2cccc(Cl)c2)c(CCCCOc2cccc(OCC(=O)O)c2)n1 | 43 | 1420 | 13.4 | 0.72 | > 50000 |  |  |  |  |  |  |  | 
6 | Cl.Nc1nc(N)c(-c2ccccc2)c(CCCOc2cccc(OCC(=O)O)c2)n1 | 71 | 2710 | 18.2 | 0.5 | > 10000 |  |  |  |  |  |  |  | 
7 | Cl.Nc1nc(N)c(-c2cccc(Cl)c2)c(CCc2ccccc2OCCCc2ccccc2)n1 | 6250 | 5500 |  |  | 650 | Active |  |  |  |  |  |  | 
8 | Cl.Nc1nc(N)c(-c2ccccc2)c(COc2cccc(OCC(=O)O)c2)n1 | 52600 | > 100000 | 509 |  | > 100000 |  |  |  |  |  |  |  | 
9 | Cl.Nc1nc(N)c(-c2cccc(Cl)c2)c(CCc2ccccc2OCc2ccccc2)n1 | 1940 | 4810 | 14.4 | 3.06 | 400 |  |  |  |  |  |  |  | 
10 | Cl.Nc1nc(N)c(-c2cccc(Cl)c2)c(CCCOc2cccc(OCCCC(=O)O)c2)n1 | 49 | 440 | 19.6 | 0.98 | > 10000 |  |  |  |  |  |  |  | 
11 | Cl.Nc1nc(N)c(-c2cccc(Cl)c2)c(CCCCOc2cccc(OCCCC(=O)O)c2)n1 | 51 | 3000 | 21.7 | 0.93 | > 100000 |  |  |  |  |  |  |  | 
12 | Cl.Nc1nc(N)c(-c2ccccc2)c(CCCCCOc2ccccc2)n1 | 380 | 7890 | 32.9 | 3.61 | 7910 |  | 20.8 | 4.75 | 0.08 | 0.3 | 1 | 9.11 | 110
13 | Cl.Nc1nc(N)c(-c2cccc(Cl)c2)c(COc2cccc(OCCCC(=O)O)c2)n1 | 1800 | 6200 | 74.2 |  | > 100000 |  |  |  |  |  |  |  | 
14 | Cl.Nc1nc(N)c(-c2ccccc2)c(CCc2ccccc2OCc2ccccc2)n1 | 650 | 4370 | 22.1 |  | 1870 |  |  |  |  |  |  |  | 
15 | Cl.Nc1nc(N)c(-c2ccccc2)c(CCCCOc2ccccc2)n1 | 360 | 11200 | 48.7 | 1.73 | 15400 |  |  |  |  |  |  |  | 
16 | CCOC(=O)CCCOc1ccccc1CCc1nc(N)nc(N)c1-c1ccccc1.Cl | 1250 | > 10000 | 32.4 |  | > 10000 |  |  |  |  |  |  |  | 
17 | Cl.Nc1nc(N)c(-c2ccccc2)c(CCCCOc2cccc(OCCCC(=O)O)c2)n1 | 71 | 3910 | 34.8 | 1.24 | > 100000 |  |  |  |  |  |  |  | 
18 | Cl.Nc1nc(N)c(-c2ccccc2)c(CCCOc2ccccc2)n1 | 130 | 15100 | 12.5 | 1.37 | 1390 |  |  |  |  |  |  |  | 
19 | Cl.Nc1nc(N)c(-c2ccccc2)c(CCc2ccccc2OCCCc2ccccc2)n1 | 6730 | 6150 | 27.3 |  | 4960 |  |  |  |  |  |  |  | 
20 | Cl.Nc1nc(N)c(-c2cccc(Cl)c2)c(CCCCOc2ccccc2)n1 | 340 | 6940 | 12.8 | 1.49 | 5150 |  |  |  |  |  |  |  | 
21 | Cl.Nc1nc(N)c(-c2cccc(Cl)c2)c(CCCOc2ccccc2)n1 | 170 | 3420 | 8.72 | 1.16 | 470 |  | 2.76 | 2.13 | 0.03 | 0.24 | 0.14 | 7.52 | 36.3
22 | Cl.Nc1nc(N)c(-c2cccc(Cl)c2)c(COc2cccc(OCC(=O)O)c2)n1 | 6010 | 11400 | 52.4 |  | > 10000 |  |  |  |  |  |  |  | 
23 | Cl.Nc1nc(N)c(-c2ccccc2)c(CCCOc2cccc(OCCCC(=O)O)c2)n1 | 52 | 540 | 29.1 | 1.26 | > 25000 |  |  |  |  |  |  |  | 
24 | Cl.Nc1nc(N)c(-c2ccccc2)c(CCCCOc2cccc(OCC(=O)O)c2)n1 | 58 | > 1000 | 46 | 1.04 | > 1000 |  | > 17.2 | 0.73 | 0.01 | 0.5 |  | 44.2 | 91.9
25 | Cl.Nc1nc(N)c(-c2cccc(Cl)c2)c(CCCOc2cccc(OCC(=O)O)c2)n1 | 48 | 430 | 13.6 | 0.41 | > 50000 |  |  |  |  |  |  |  | 
26 | CCc1nc(N)nc(N)c1-c1ccc(Cl)cc1 [PYRIMETHAMINE] |  | > 100000 |  | 385 |  |  |  |  |  | 0.6 |  |  | 

From ChEMBL document CHEMBL4406897 (Bioorg Med Chem, 2019)
